Measured values taken from ChEMBL document CHEMBL1132260, “Antitumor agents. 194. Synthesis and biological evaluations of 4-beta-mono-, -di-, and -trisubstituted aniline-4'-O-demethyl-podophyllotoxin and related compounds with improved pharmacological profiles” (J Med Chem, 1999).

Legend:
[1] = tested on: A549; test: The compound was tested for tumor cell growth inhibitory activity against human lung carcinoma (A549) cell line.; format: functional; details: A549, read-out: ED50
Procedure, shortened: (§1)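 For the SRB growth assay, cells were grown in RPMI-1640 with 10% FBS and kanamycin at 37 °C under 5% CO2. Drug exposure was 3 days, with DMSO ≤2% final. Absorbance was read at 562 nm. ED50 (50% absorbance reduction vs untreated) was interpolated from dose–response data. Tests were run in triplicate.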

[2] = molecular target: T1, DNA topoisomerase II (Homo sapiens) (UniProt P11388+Q02880); test: The compound was tested for inhibitory activity against human DNA topoisomerase II; format: protein assay
Procedure, shortened: (§2)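 Human topoisomerase II (p170 isoform, 0.25 U) was assayed by P4 DNA unknotting. The buffer was 50 mM Tris-HCl pH 7.5, 100 mM KCl, 10 mM MgCl2, 0.5 mM DTT, 0.5 mM EDTA and 1 mM ATP, with BSA. Reactions ran 1 h at 37 °C, were stopped with SDS-sucrose, then run on 0.7% agarose and stained with ethidium bromide. Inhibition was scored by eye. IC100 is the concentration giving complete inhibition.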

[3] = tested on: HCT-8; test: The compound was tested for tumor cell growth inhibitory activity against human ileocecal carcinoma (HCT-8) cell line; format: functional; details: HCT-8, read-out: ED50; procedure, shortened: as §1
[4] = tested on: KB; test: Cellular protein-DNA complex breaking activity against KB cells labeled with tritiated thymidine.; format: functional, Homo sapiens
Procedure, shortened: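 KB cells were labelled overnight with tritiated thymidine, chased 2 h, then exposed in triplicate to test agent for 1 h. Protein–DNA complexes were read as potassium-SDS precipitable radioactivity and expressed as fold over untreated control.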

[5] = tested on: KB; test: The compound was tested for tumor cell growth inhibitory activity against human KB-7d cell line resistant to etoposide; format: functional; details: read-out: ED50 (the source's name); procedure, shortened: as §1
[6] = tested on: KB; test: The compound was tested for tumor cell growth inhibitory activity against human KB-vin20c cell line resistant to vincristine; format: functional; details: read-out: ED50 (the source's name); procedure, shortened: as §1
[7] = tested on: CAKI-1; test: The compound was tested for tumor cell growth inhibitory activity against human renal cancer(CAKI-1) cell line; format: functional; details: CAKI-1, read-out: ED50; procedure, shortened: as §1
[8] = The compound was tested for cytotoxic activity against KB cell line by clonogenic cell survival assay.; format: cell-based; details: human, KB cells; read-out: LD50 (the source's name)
Procedure, shortened: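 KB cells were exposed to a range of concentrations for 3 h, then replated. Colony formation and plating efficiency were counted. LD50 (50% fall in plating efficiency vs untreated control) was read graphically. There were three independent experiments.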

[9] = tested on: MCF7; test: The compound was tested for tumor cell growth inhibitory activity against human breast cancer (MCF-7) cell line.; format: functional; details: MCF7, read-out: ED50; procedure, shortened: as §1
[10] = tested on: Mus musculus; test: The compound was tested for antitumor activity against (P388/0) Leukemia cells in mice. with a dosage of 10.0 mg/Kg/dose. activity is expressed as %ILS.; format: functional; details: Leukemia cell
Procedure, shortened: (§3)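 The P388/0 leukaemia was implanted ip in female CD2F1 mice. Treatment was iv on a Q4D×3 schedule, injected at 0.1 cm³/10 g body weight. Agents were given in saline or in 10% DMSO/35% PEG 300/5% Tween 80/50% D5W, against a saline control. Median day of death, %ILS and net log change in tumour burden (at end of treatment) were recorded. The work was done at a contract lab.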

[11] = tested on: Mus musculus; test: The compound was tested for antitumor activity against (P388/0) Leukemia cells in mice. with a dosage of 27.0 mg/kg/dose. activity is expressed as %ILS.; format: functional; details: Leukemia cell; procedure, shortened: as §3
[12] = tested on: Mus musculus; test: The compound was tested for antitumor activity against (P388/0) Leukemia cells in mice. with a dosage of 40.0 mg/Kg/dose. activity is expressed as %ILS.; format: functional; details: Leukemia cell; procedure, shortened: as §3
[13] = tested on: Mus musculus; test: The compound was tested for antitumor activity against (P388/0) Leukemia cells in mice. with a dosage of 10.0 mg/Kg/dose. activity is expressed as net log change in tumor burden.; format: functional, Leukemia cell; procedure, shortened: as §3
[14] = tested on: Mus musculus; test: The compound was tested for antitumor activity against (P388/0) Leukemia cells in mice. with a dosage of 27.0 mg/Kg/dose. activity is expressed as net log change in tumor burden.; format: functional, Leukemia cell; procedure, shortened: as §3
[15] = tested on: Mus musculus; test: The compound was tested for antitumor activity against (P388/0) Leukemia cells in mice. with a dosage of 40.0 mg/Kg/dose. activity is expressed as net log change in tumor burden.; format: functional, Leukemia cell; procedure, shortened: as §3
[16] = tested on: Mus musculus; test: The compound was tested for antitumor activity against (P388/0) Leukemia cells in mice. with a dosage of 10.0 mg/Kg/dose. activity is expressed as median day of death.; format: functional, Leukemia cell; procedure, shortened: as §3
[17] = tested on: Mus musculus; test: The compound was tested for antitumor activity against (P388/0) Leukemia cells in mice. with a dosage of 40.0 mg/Kg/dose; format: functional, Leukemia cell; procedure, shortened: as §3
[18] = tested on: Mus musculus; test: The compound was tested for antitumor activity against Subcutaneous Mammary Tumor MCF-7 cells. with a dosage of 27.0 mg/Kg/dose. activity is expressed as days to tumor doubling.; format: functional, MCF7
Procedure, shortened: (§4)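 MCF-7 human mammary tumour cells were implanted sc in female athymic nude mice. Dosing was iv on a Q4D×3 schedule at 0.1 cm³/10 g body weight, using saline or a DMSO/PEG 300/Tween 80/D5W vehicle, with a saline control. The endpoint was days to tumour doubling.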

[19] = tested on: Mus musculus; test: The compound was tested for antitumor activity against Subcutaneous Mammary Tumor MCF-7 cells. with a dosage of 40.0 mg/Kg/dose. activity is expressed as days to tumor doubling.; format: functional, MCF7; procedure, shortened: as §4
[20] = tested on: Mus musculus; test: The compound was tested for antitumor activity against (P388/0) Leukemia cells in mice. with a dosage of 27.0 mg/Kg/dose. activity is expressed as median day of death.; format: functional, Leukemia cell; procedure, shortened: as §3
[21] = molecular target: T1, DNA topoisomerase II (Homo sapiens); test: The compound was tested for inhibitory activity against human DNA topoisomerase-2.; format: protein assay; procedure, shortened: as §2
[22] = tested on: KB; test: The compound was tested for tumor cell growth inhibitory activity against human etoposide (KB-7d) cell line.; format: functional; details: read-out: ED50 (the source's name); procedure, shortened: as §1

SMILES	EC50 [1] [nM]	IC100 [2] [µM]	EC50 [3] [µM]	Complex formation [4] [%]	EC50 [5] [µM]	EC50 [6] [µM]	EC50 [7] [nM]	CC50 [8] [µM]	EC50 [9] [nM]	IC100 [21] [µM]	EC50 [22] [mM]	other results
COc1cc([C@@H]2c3cc4c(cc3[C@@H](Nc3nc5ccccc5[nH]3)[C@H]3COC(=O)[C@H]23)OCO4)cc(OC)c1O	3500	100	3.3	58	0.9	1000	17500	–	–	–	–	–
COc1cc([C@@H]2c3cc4c(cc3[C@@H](O[C@@H]3O[C@@H]5CO[C@@H](C)O[C@H]5[C@H](O)[C@H]3O)[C@H]3COC(=O)[C@H]23)OCO4)cc(OC)c1O [ETOPOSIDE]	1950	–	> 5	100	23.8	30.6	2200	20	> 5000	–	–	ILS at 10 mg/kg/day [10]: 90%; ILS at 27 mg/kg/day [11]: 130%; ILS at 40 mg/kg/day [12]: 160%; Net log change in tumor burden [13]: -0.7; Net log change in tumor burden [14]: -3.4; Net log change in tumor burden [15]: -5.5; Day of death [16]: 19; Day of death [17]: 26; Days to tumor doubling [18]: 18.5; Days to tumor doubling [19]: >24.1; Day of death [20]: 23
COc1cc([C@@H]2c3cc4c(cc3[C@@H](Nc3ccc(NC(=O)C56CCC(C)(C(=O)O5)C6(C)C)cc3)[C@H]3COC(=O)[C@H]23)OCO4)cc(OC)c1O (stereo partly drawn)	2200	–	20	88	–	–	> 1250	–	> 5000	10	5.6	–
COc1cc(N[C@@H]2c3cc4c(cc3[C@@H](c3cc(OC)c(O)c(OC)c3)[C@H]3C(=O)OC[C@@H]32)OCO4)c(C)cc1[N+](=O)[O-]	> 50000	> 100	> 50	3.5	–	–	> 50000	–	–	–	–	–
COc1ccc(N[C@@H]2c3cc4c(cc3[C@@H](c3cc(OC)c(O)c(OC)c3)[C@H]3C(=O)OC[C@@H]32)OCO4)c([N+](=O)[O-])c1	1700	–	2	15	–	–	630	> 20	2500	> 100	0.74	–
COc1cc([C@@H]2c3cc4c(cc3[C@@H](Nc3ccc([N+](=O)[O-])cc3)[C@H]3COC(=O)[C@H]23)OCO4)cc(OC)c1O	–	–	8.5	122	–	–	1500	1	28500	10	–	–
COc1cc([C@@H]2c3cc4c(cc3[C@@H](Nc3ccc(-c5nc6ccccc6[nH]5)cc3)[C@H]3COC(=O)[C@H]23)OCO4)cc(OC)c1O	230	10	0.63	128	450	1.4	350	0.2	850	–	–	–
COc1cc([N+](=O)[O-])c(OC)cc1N[C@@H]1c2cc3c(cc2[C@@H](c2cc(OC)c(O)c(OC)c2)[C@H]2C(=O)OC[C@@H]21)OCO3	21500	> 100	> 50	4.4	37	20	45000	–	–	–	–	–
COc1cc([C@@H]2c3cc4c(cc3[C@H](Nc3cc([N+](=O)[O-])cc([N+](=O)[O-])c3)[C@H]3COC(=O)[C@H]23)OCO4)cc(OC)c1O	> 5000	–	> 5	8	–	–	> 10000	–	2500	> 100	7.6	–
COc1ccc([N+](=O)[O-])cc1N[C@@H]1c2cc3c(cc2[C@@H](c2cc(OC)c(O)c(OC)c2)[C@H]2C(=O)OC[C@@H]21)OCO3	2250	–	4.8	12	–	–	2500	> 20	2400	> 100	1.8	–
COc1cc([N+](=O)[O-])ccc1N[C@@H]1c2cc3c(cc2[C@@H](c2cc(OC)c(O)c(OC)c2)[C@H]2C(=O)OC[C@@H]21)OCO3	630	–	> 10	83	–	–	1100	> 20	5000	> 100	4	–
COc1cc([C@@H]2c3cc4c(cc3[C@@H](Nc3cc([N+](=O)[O-])cc([N+](=O)[O-])c3)[C@H]3COC(=O)[C@H]23)OCO4)cc(OC)c1O	> 40000	–	26	20	–	–	10000	–	> 5000	> 100	17.5	–
